Data on 1 compound can be found in ChEMBL document CHEMBL2380295, “Structure-activity studies on the side chain of a simplified analog of aplysiatoxin (aplog-1) with anti-proliferative activity” (Bioorg Med Chem, 2013).

Each structure is given as a SMILES string.

In one series the test system is MKN-45. The experiment in a line: Growth inhibition of human MKN45 cells after 48 hrs by sulforhodamine B assay. The series is classed as functional. Particulars: MKN-45, 48 h. The gist of the method: (§1)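 Yamori 39-line human cancer panel, NCI method with modifications. Cells plated in RPMI 1640 plus 5% FBS, attached overnight, then exposed 48 h to compound at 10^-8, 10^-7, 10^-6, 10^-5 and 10^-4 M. Sulforhodamine B staining read at 525 nm; % growth = 100[(T−T0)/(C−T0)] from duplicate-point averages, with T0 the time-zero absorbance. GI50 is the concentration giving 50.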
With `CC(=O)Nc1ccc(CCCC[C@@H]2C[C@@H]3C[C@@]4(O[C@H](CCC4(C)C)CC(=O)O[C@@H](CO)CC(=O)O3)O2)cc1O`, halving of growth (GI50) required 28.8 µM.

In the next series the test system is MKN-74. As to the kind of experiment: Growth inhibition of human MKN74 cells after 48 hrs by sulforhodamine B assay. Type of series: functional. The following applies: MKN-74, 48 h. In short, it runs like this:
as §1
For the compound `CC(=O)Nc1ccc(CCCC[C@@H]2C[C@@H]3C[C@@]4(O[C@H](CCC4(C)C)CC(=O)O[C@@H](CO)CC(=O)O3)O2)cc1O`, it took 33.1 µM to inhibit growth by half (GI50).

In the next series the test system is HCT-116. The experiment in a line: Growth inhibition of human HCT116 cells after 48 hrs by sulforhodamine B assay. Type of series: functional. The following applies: HCT-116, 48 h. In short, it runs like this: as §1
As to `CC(=O)Nc1ccc(CCCC[C@@H]2C[C@@H]3C[C@@]4(O[C@H](CCC4(C)C)CC(=O)O[C@@H](CO)CC(=O)O3)O2)cc1O`, the GI50 was 31.6 µM.

Tested on in a further series: not listed separately
The experiment in a line: Growth inhibition of human HCC2998 cells after 48 hrs by sulforhodamine B assay. The following applies: HCC 2998, 48 h. The series is classed as functional. In short, it runs like this:
as §1
`CC(=O)Nc1ccc(CCCC[C@@H]2C[C@@H]3C[C@@]4(O[C@H](CCC4(C)C)CC(=O)O[C@@H](CO)CC(=O)O3)O2)cc1O` had a GI50 of 13.8 µM.

Another series has as its system KM12. As to the kind of experiment: Growth inhibition of human KM12 cells after 48 hrs by sulforhodamine B assay. Type of series: functional. Particulars: KM12, 48 h. In short, it runs like this: as §1
The compound `CC(=O)Nc1ccc(CCCC[C@@H]2C[C@@H]3C[C@@]4(O[C@H](CCC4(C)C)CC(=O)O[C@@H](CO)CC(=O)O3)O2)cc1O` gave a GI50 of 31.6 µM.

The subject of another series is SF-295. The experiment in a line: Growth inhibition of human SF295 cells after 48 hrs by sulforhodamine B assay. Type of series: functional. Particulars: SF-295, 48 h. The gist of the method: as §1
Turning to `CC(=O)Nc1ccc(CCCC[C@@H]2C[C@@H]3C[C@@]4(O[C@H](CCC4(C)C)CC(=O)O[C@@H](CO)CC(=O)O3)O2)cc1O`, halving of growth (GI50) required 13.2 µM.

The test system of the next series is SNB-75. The experiment in a line: Growth inhibition of human SNB75 cells after 48 hrs by sulforhodamine B assay. The series is classed as functional. The following applies: SNB-75, 48 h. In short, it runs like this:
as §1
As to `CC(=O)Nc1ccc(CCCC[C@@H]2C[C@@H]3C[C@@]4(O[C@H](CCC4(C)C)CC(=O)O[C@@H](CO)CC(=O)O3)O2)cc1O`, halving of growth (GI50) required 41.7 µM. This lies in the double-digit micromolar range.

For a further series, the system named is NCI-H522. As to the kind of experiment: Growth inhibition of human NCI-H522 cells after 48 hrs by sulforhodamine B assay. Type of series: functional. The following applies: NCI-H522, 48 h. In short, it runs like this:
as §1
In turn, `CC(=O)Nc1ccc(CCCC[C@@H]2C[C@@H]3C[C@@]4(O[C@H](CCC4(C)C)CC(=O)O[C@@H](CO)CC(=O)O3)O2)cc1O` gave a GI50 of 25.7 µM.

The test system of a further series is OVCAR-8. The experiment in a line: Growth inhibition of human OVCAR8 cells after 48 hrs by sulforhodamine B assay. The series is classed as functional. The following applies: OVCAR-8, 48 h. The gist of the method:
as §1
`CC(=O)Nc1ccc(CCCC[C@@H]2C[C@@H]3C[C@@]4(O[C@H](CCC4(C)C)CC(=O)O[C@@H](CO)CC(=O)O3)O2)cc1O` had a GI50 of 44.7 µM.

The test system of another series is OVCAR-5. The experiment in a line: Growth inhibition of human OVCAR5 cells after 48 hrs by sulforhodamine B assay. The series is classed as functional. The following applies: OVCAR-5, 48 h. The gist of the method:
as §1
`CC(=O)Nc1ccc(CCCC[C@@H]2C[C@@H]3C[C@@]4(O[C@H](CCC4(C)C)CC(=O)O[C@@H](CO)CC(=O)O3)O2)cc1O` gave a 50% growth inhibitory concentration (GI50) of 20.4 µM.

A further series concerns SF-268. As to the kind of experiment: Growth inhibition of human SF268 cells after 48 hrs by sulforhodamine B assay. The series is classed as functional. The following applies: SF-268, 48 h. In short, it runs like this:
as §1
For `CC(=O)Nc1ccc(CCCC[C@@H]2C[C@@H]3C[C@@]4(O[C@H](CCC4(C)C)CC(=O)O[C@@H](CO)CC(=O)O3)O2)cc1O`, halving of growth (GI50) required 43.7 µM.

The next series has as its system MKN-28. The experiment in a line: Growth inhibition of human MKN28 cells after 48 hrs by sulforhodamine B assay. The series is classed as functional. The following applies: MKN-28, 48 h. In short, it runs like this: as §1
`CC(=O)Nc1ccc(CCCC[C@@H]2C[C@@H]3C[C@@]4(O[C@H](CCC4(C)C)CC(=O)O[C@@H](CO)CC(=O)O3)O2)cc1O` gave a GI50 of 2.57 µM. In other words, the single-digit micromolar range.

In the next series the test system is DMS-273. The experiment in a line: Growth inhibition of human DMS273 cells after 48 hrs by sulforhodamine B assay. The series is classed as functional. The following applies: DMS-273, 48 h. In short, it runs like this: as §1
The compound `CC(=O)Nc1ccc(CCCC[C@@H]2C[C@@H]3C[C@@]4(O[C@H](CCC4(C)C)CC(=O)O[C@@H](CO)CC(=O)O3)O2)cc1O` had a concentration for 50% growth inhibition (GI50) of 0.933 µM.

For the next series, the system named is SF-539. The experiment in a line: Growth inhibition of human SF539 cells after 48 hrs by sulforhodamine B assay. Type of series: functional. The following applies: SF-539, 48 h. The gist of the method:
as §1
Consider `CC(=O)Nc1ccc(CCCC[C@@H]2C[C@@H]3C[C@@]4(O[C@H](CCC4(C)C)CC(=O)O[C@@H](CO)CC(=O)O3)O2)cc1O`, for which halving of growth (GI50) required 30.2 µM. That is a double-digit micromolar value.

The subject of another series is Human gammaherpesvirus 4. The experiment in a line: Induction of EBV-early antigen expressed in human Raji cells at 10^-6 M after 48 hrs by immunofluorescence assay relative to control. The series is classed as organism-based. The following applies: human gammaherpesvirus 4, raji, 1 µM. The gist of the method: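 Raji B-lymphoblastoid cells (5 × 10^5/mL) in RPMI 1640 with 10% FBS, with 4 mM sodium n-butyrate as synergist and test compound at 10^-7 or 10^-6 M (final DMSO 0.4%). Incubated 48 h at 37 °C under 5% CO2. Smears were stained by indirect immunofluorescence using NPC patient serum and FITC anti-human IgG. At least 500 cells counted; % EA-positive recorded; n = 3, SEM.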
Consider `CC(=O)Nc1ccc(CCCC[C@@H]2C[C@@H]3C[C@@]4(O[C@H](CCC4(C)C)CC(=O)O[C@@H](CO)CC(=O)O3)O2)cc1O`, for which the Activity amounted to 2.4%.

The subject of a further series is SK-OV-3. The experiment in a line: Growth inhibition of human SKOV3 cells after 48 hrs by sulforhodamine B assay. The following applies: SK-OV-3, 48 h. Type of series: functional. In short, it runs like this:
as §1
`CC(=O)Nc1ccc(CCCC[C@@H]2C[C@@H]3C[C@@]4(O[C@H](CCC4(C)C)CC(=O)O[C@@H](CO)CC(=O)O3)O2)cc1O` had a GI50 of 34.7 µM.

Tested on in the next series: not listed separately
As to the kind of experiment: Growth inhibition of human HBC5 cells after 48 hrs by sulforhodamine B assay. The series is classed as functional. Particulars: HBC5, 48 h. In short, it runs like this: as §1
Consider `CC(=O)Nc1ccc(CCCC[C@@H]2C[C@@H]3C[C@@]4(O[C@H](CCC4(C)C)CC(=O)O[C@@H](CO)CC(=O)O3)O2)cc1O`, for which the GI50 is 46.8 µM.

Another series has as its system NCI-H226. As to the kind of experiment: Growth inhibition of human NCI-H226 cells after 48 hrs by sulforhodamine B assay. Type of series: functional. The following applies: NCI-H226, 48 h. In short, it runs like this:
as §1
For the compound `CC(=O)Nc1ccc(CCCC[C@@H]2C[C@@H]3C[C@@]4(O[C@H](CCC4(C)C)CC(=O)O[C@@H](CO)CC(=O)O3)O2)cc1O`, the GI50 is 26.9 µM.

The next series deals with MDA-MB-231. As to the kind of experiment: Growth inhibition of human MDA-MB-231 cells after 48 hrs by sulforhodamine B assay. Type of series: functional. Particulars: MDA-MB-231, 48 h. In short, it runs like this: as §1
In turn, `CC(=O)Nc1ccc(CCCC[C@@H]2C[C@@H]3C[C@@]4(O[C@H](CCC4(C)C)CC(=O)O[C@@H](CO)CC(=O)O3)O2)cc1O` gave a GI50 of 16.6 µM.

A further series relates to ACHN. The experiment in a line: Growth inhibition of human ACHN cells after 48 hrs by sulforhodamine B assay. Type of series: functional.
Settings: not given
In short, it runs like this:
as §1
For `CC(=O)Nc1ccc(CCCC[C@@H]2C[C@@H]3C[C@@]4(O[C@H](CCC4(C)C)CC(=O)O[C@@H](CO)CC(=O)O3)O2)cc1O`, the GI50 was 26.3 µM. In other words, the double-digit micromolar range.

The subject of the next series is MKN-7. As to the kind of experiment: Growth inhibition of human MKN7 cells after 48 hrs by sulforhodamine B assay. The series is classed as functional. The following applies: MKN-7, 48 h. In short, it runs like this:
as §1
`CC(=O)Nc1ccc(CCCC[C@@H]2C[C@@H]3C[C@@]4(O[C@H](CCC4(C)C)CC(=O)O[C@@H](CO)CC(=O)O3)O2)cc1O`: growth was halved (GI50) at 30.2 µM.

Tested on in a further series: not listed separately
As to the kind of experiment: Octanol-water partition coefficient, log P of the compound by HPLC analysis. Type of series: physicochemical.
Settings: not given
In short, it runs like this: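 log P was estimated from HPLC retention, with column dead time measured using unretained formamide.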
Take `CC(=O)Nc1ccc(CCCC[C@@H]2C[C@@H]3C[C@@]4(O[C@H](CCC4(C)C)CC(=O)O[C@@H](CO)CC(=O)O3)O2)cc1O`: the logP turned out to be 2.7.

Tested on in the next series: not listed separately
The experiment in a line: Cytotoxicity against human Raji cells assessed as cell viability at 10^-7 M. Type of series: cell-based. Particulars: read-out: Activity.
With `CC(=O)Nc1ccc(CCCC[C@@H]2C[C@@H]3C[C@@]4(O[C@H](CCC4(C)C)CC(=O)O[C@@H](CO)CC(=O)O3)O2)cc1O`, the viability at 0.1 µM stood at 60%.
